Reference: article PMC4321732 (Structure (London, England : 1993), 2015)
pKd: −log10 of the molar value. *1 amine or outer side, *2 acyl side, *3 side chain or, on linkers, in order; H or OH if unused. Where no end group is shown, it is not given here. [ ]: non-standard residue; d: D form. KCme2 = N-dimethylated aminoethylcysteine, CN(C)CCSC[C@H](N[*:1])C(=O)[*:2]; Me2 = dimethyl group on the Lys side-chain amine

Tests used:
[1] = target: T1, 53BP1 TTD (Homo sapiens, UniProt Q12888); test: NMR titration; type: binding; settings: 1H,15N HSQC, 298 K; for effect of glycine mutation on CSPs in 15N-labeled TTD: 0.1–0.2 mM TTD, glycine mutants of p53KC370me2 peptide
T1 sequence (Q12888 1484-1603): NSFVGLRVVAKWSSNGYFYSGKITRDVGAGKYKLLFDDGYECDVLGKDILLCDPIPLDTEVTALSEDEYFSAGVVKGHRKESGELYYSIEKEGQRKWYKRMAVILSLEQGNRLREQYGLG

[2] = target: T1, 53BP1 TTD; settings: monomeric TTD; ref Roy et al., 2010; cited from earlier work
[3] = target: T1, 53BP1 TTD; test: NMR solution structure of TTD-peptide complex; settings: 298 K, 25 mM sodium phosphate pH 7.5
Outline: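 Complexes of the 53BP1 tandem Tudor domain with dimethylated p53 peptides (residues 363–377 or 376–387) recorded on a 700 MHz cryoprobe in 90% H2O/10% D2O or 100% D2O with 1.5 mM NaN3. Samples were 2 mM 13C/15N-TTD with 6 mM unlabeled peptide, or 2 mM labeled dimethyllysine-analog peptide with 5 mM TTD. Intermolecular NOEs came from filtered 13C-edited NOESY-HSQC.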

[4] = target: CL-TTD (Homo sapiens, UniProt Q12888, C1525A/C1535A); test: NMR titration; type: binding; settings: 1H,15N HSQC, 298 K, 0.1–0.2 mM CL-TTD
Chain of CL-TTD (Q12888 1481-1603 C1525A/C1535A): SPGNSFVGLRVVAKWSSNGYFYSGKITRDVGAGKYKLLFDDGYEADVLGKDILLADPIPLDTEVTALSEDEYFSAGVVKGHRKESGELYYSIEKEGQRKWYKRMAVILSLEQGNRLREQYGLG

[5] = system: GST-tagged 53BP1 TTD; test: Peptide microarray; type: binding, human; settings: normalized mean intensities of four arrays
[6] = target: T1, 53BP1 TTD; test: Overall preference of 53BP1 TTD from peptide library, fluorescence and NMR; type: binding; settings: overall conclusion from library, fluorescence and NMR results

p53H365GKC370me2: p53KC370me2 peptide with H365 substituted with glycine (GHMRAGSSHL[KCme2]SKKGQST)
effect of glycine mutation on CSPs in 15N-labeled TTD [1]: Alterations in CSPs

p53H368GKC370me2: p53KC370me2 peptide with H368 substituted with glycine (GHMRAHSSGLCSKKGQST; not fully specified (residue 11))
effect of glycine mutation on CSPs in 15N-labeled TTD [1]: Alterations in CSPs

p53K370me2: p53K370me2 (residues 363–377) peptide, chemically synthesized (RAHSSHLK(Me2)SKKGQST)
pKd [2]: 4.70
protein-peptide interface area in NMR ensemble [3]: 707 ± 43 Å^2
site of dimethyllysine indicated by pattern of CSPs [1]: fully consistent with K370me2 occupying the aromatic cage

p53K382me2: p53K382me2 (residues 376–387) peptide, chemically synthesized (STSRHKK(Me2)LMFKT)
pKd [2]: 6.05
protein-peptide interface area in NMR ensemble [3]: 678 ± 60 Å^2
chemical shift / resonance intensity changes in 15N-labelled CL-TTD [4]: substantial chemical shift changes
binding in peptide library screen [5]: recognized primarily
preference of 53BP1 TTD module [6]: strong preference

p53KC370me2K372G: p53KC370me2 peptide with K372 substituted with glycine (GHMRAHSSHLCSGKGQST; not fully specified (residue 11))
effect of glycine mutation on CSPs in 15N-labeled TTD [1]: caused the same CSPs as the wild type p53KC382me2 peptide

p53KC370me2K373G: p53KC370me2 peptide with K373 substituted with glycine (GHMRAHSSHLCSKGGQST; not fully specified (residue 11))
effect of glycine mutation on CSPs in 15N-labeled TTD [1]: caused the same CSPs as the wild type p53KC382me2 peptide

p53L369GKC370me2: p53KC370me2 peptide with L369 substituted with glycine (GHMRAHSSHGCSKKGQST; not fully specified (residue 11))
effect of glycine mutation on CSPs in 15N-labeled TTD [1]: Alterations in CSPs
